# Source: ChEMBL document CHEMBL1121484, “Thrombin inhibitors. 2. Amide derivatives of N alpha-substituted L-arginine” (J Med Chem, 1980)
# Target: Prothrombin (Bos taurus, UniProt P00735)
# Test: Bovine thrombin concentration at which clotting time was prolonged 2x over the control.
# Format: functional
# Details: read-out: I50
# Summary of the method: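 Clotting assay at 25 °C. The read-out was the time from thrombin addition to clot formation.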
row,Structure (SMILES),IC50 [µM]
1,CCCCNC(=O)C(CCCN=C(N)N)NS(=O)(=O)c1cccc2c(N(C)C)cccc12 (stereo not drawn),2.1
2,CCC1CCN(C(=O)C(CCCN=C(N)N)NS(=O)(=O)c2cccc3c(C(=O)O)cccc23)CC1 (stereo not drawn),1000
3,CCC1CCN(C(=O)C(CCCN=C(N)N)NS(=O)(=O)c2ccc3c(c2)C(=O)c2ccccc2C3=O)CC1 (stereo not drawn),1.5
4,CC1CCN(C(=O)C(CCCN=C(N)N)NS(=O)(=O)c2ccc3ccccc3c2)CC1 (stereo not drawn),4.5
5,CCN(CC)C(=O)C(CCCN=C(N)N)NS(=O)(=O)c1cccc2c(N(C)C)cccc12 (stereo not drawn),55
6,CN(C)c1cccc2c(S(=O)(=O)NC(CCCNC(=N)N)C(=O)NC3CCCCC3)cccc12 (stereo not drawn),500
7,CCC1CCN(C(=O)C(CCCN=C(N)N)NS(=O)(=O)c2cccc3c([N+](=O)[O-])cccc23)CC1 (stereo not drawn),1
8,CC(=O)N1CCN(C(=O)C(CCCN=C(N)N)NS(=O)(=O)c2cccc3c(N(C)C)cccc23)CC1 (stereo not drawn),3.5
9,CN(C)c1cccc2c(S(=O)(=O)NC(CCCNC(=N)N)C(=O)NCCc3ccccc3)cccc12 (stereo not drawn),150
10,CCOc1cc2ccc(S(=O)(=O)NC(CCCN=C(N)N)C(=O)N3CCC(CC)CC3)cc2cc1OCC (stereo not drawn),5.5
11,CC1CCCN(C(=O)C(CCCNC(=N)N)NS(=O)(=O)c2cccc3c(N(C)C)cccc23)C1 (stereo not drawn),6.5
12,CN(C)c1cccc2c(S(=O)(=O)NC(CCCN=C(N)N)C(=O)N3CCCCC3)cccc12 (stereo not drawn),1
13,N=C(N)NCCCC(NS(=O)(=O)c1ccc2ccccc2c1)C(=O)N1CCCCCC1 (stereo not drawn),20
14,CCC1CCN(C(=O)C(CCCN=C(N)N)NS(=O)(=O)c2ccc3cc4c(cc3c2)OCCO4)CC1 (stereo not drawn),10
15,CCCCN(CCCC)C(=O)C(CCCNC(=N)N)NS(=O)(=O)c1cccc2c(N(C)C)cccc12 (stereo not drawn),40
16,CN(C)c1cccc2c(S(=O)(=O)NC(CCCNC(=N)N)C(=O)N3CCCCCC3)cccc12 (stereo not drawn),0.9
17,CCC1CCN(C(=O)C(CCCN=C(N)N)NS(=O)(=O)c2ccc3cc(N(C)C)ccc3c2)CC1 (stereo not drawn),0.3
18,CCCOc1cccc2c(S(=O)(=O)NC(CCCNC(=N)N)C(=O)N3CCC(CC)CC3)cccc12 (stereo not drawn),0.5
19,CN(C)c1cccc2c(S(=O)(=O)NC(CCCN=C(N)N)C(=O)N3CC4CCCC(C4)C3)cccc12 (stereo not drawn),10
20,CCC1CCN(C(=O)C(CCCN=C(N)N)NS(=O)(=O)c2cccc3c(O)cccc23)CC1 (stereo not drawn),6
21,CCCCNC(=O)C(CCCNC(=N)N)NS(=O)(=O)c1cccc2ccccc12 (stereo not drawn),50
22,CCCCCCNC(=O)C(CCCN=C(N)N)NS(=O)(=O)c1cccc2c(N(C)C)cccc12 (stereo not drawn),20
23,CCC1CCN(C(=O)C(CCCN=C(N)N)NS(=O)(=O)c2cccc3c(OC)cccc23)CC1 (stereo not drawn),0.6
24,CC1CCN(C(=O)C(CCCN=C(N)N)NS(=O)(=O)c2ccc3c(c2)OCCCO3)CC1 (stereo not drawn),8
25,CC(C)CNC(=O)C(CCCNC(=N)N)NS(=O)(=O)c1cccc2c(N(C)C)cccc12 (stereo not drawn),100
26,CN1CCN(C(=O)C(CCCN=C(N)N)NS(=O)(=O)c2cccc3c(N(C)C)cccc23)CC1 (stereo not drawn),2
27,N=C(N)NCCCC(NS(=O)(=O)c1ccc2ccccc2c1)C(=O)N1CCOCC1 (stereo not drawn),20

# Second part, the compound after the results:
row,IC50 [µM],Structure (SMILES)
1,3.3,CN(C)c1cccc2c(S(=O)(=O)NC(CCCNC(=N)N)C(=O)N3CCCC3)cccc12 (stereo not drawn)
2,1100,CC(C)NC(=O)C(CCCN=C(N)N)NS(=O)(=O)c1cccc2c(N(C)C)cccc12 (stereo not drawn)
3,4,CC1CCN(C(=O)C(CCCN=C(N)N)NS(=O)(=O)c2cccc3ccccc23)CC1 (stereo not drawn)
4,0.1,CCC1CCN(C(=O)C(CCCNC(=N)N)NS(=O)(=O)c2cccc3c(N(C)C)cccc23)CC1 (stereo not drawn)
5,40,COCCNC(=O)C(CCCN=C(N)N)NS(=O)(=O)c1cccc2c1CCCC2 (stereo not drawn)
6,25,CCC1CCN(C(=O)C(CCCN=C(N)N)NS(=O)(=O)c2ccc3c(c2)OCCO3)CC1 (stereo not drawn)
7,0.4,CCC1CCN(C(=O)C(CCCNC(=N)N)NS(=O)(=O)c2cccc3c(OC(C)C)cccc23)CC1 (stereo not drawn)
8,4,COc1cccc2cccc(S(=O)(=O)NC(CCCN=C(N)N)C(=O)N3CCC(C)CC3)c12 (stereo not drawn)
9,500,COc1ccc(CNC(=O)C(CCCN=C(N)N)NS(=O)(=O)c2cccc3c(N(C)C)cccc23)cc1 (stereo not drawn)
10,130,CCCCCNC(=O)C(CCCN=C(N)N)NS(=O)(=O)c1cccc2c(N(C)C)cccc12 (stereo not drawn)
11,100,CCNC(=O)C(CCCN=C(N)N)NS(=O)(=O)c1cccc2c(N(C)C)cccc12 (stereo not drawn)
12,0.2,CCC1CCN(C(=O)C(CCCNC(=N)N)NS(=O)(=O)c2ccc3cc(OC)ccc3c2)CC1 (stereo not drawn)
13,10,C=CCNC(=O)C(CCCN=C(N)N)NS(=O)(=O)c1cccc2c(N(C)C)cccc12 (stereo not drawn)
14,20,N=C(N)NCCCC(NS(=O)(=O)c1cccc2ccccc12)C(=O)N1CCOCC1 (stereo not drawn)
15,0.1,CCC1CCN(C(=O)C(CCCNC(=N)N)NS(=O)(=O)c2ccc3ccc(OC)cc3c2)CC1 (stereo not drawn)
16,1,CCC1CCN(C(=O)C(CCCN=C(N)N)NS(=O)(=O)c2cc(OC)c3ccccc3c2)CC1 (stereo not drawn)

# Target: Prothrombin (Bos taurus) (UniProt P00735)
# Test: Percentage of rate of hydrolysis in 4 hr incubation by thrombin
# Format: functional
# Details: not given
# Summary of the method: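 Test compounds at 1 mM in 0.1 M Tris-HCl, pH 8.0, were incubated with thrombin (100 units in a 1.0 mL reaction) at 37 °C for 4 h. Hydrolysis rate was followed titrimetrically with a pH-stat and automatic burette at 37 °C and pH 8.0.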
row,Hydrolysis [%],Structure (SMILES)
1,0,COCCNC(=O)C(CCCN=C(N)N)NS(=O)(=O)c1cccc2c(N(C)C)cccc12 (stereo not drawn)
2,0,CCC1CCN(C(=O)C(CCCN=C(N)N)NS(=O)(=O)c2cccc3c(N(C)C)cccc23)CC1 (stereo not drawn)
3,0,CCCCNC(=O)C(CCCN=C(N)N)NS(=O)(=O)c1cccc2c(N(C)C)cccc12 (stereo not drawn)
4,0,CCCCN(C)C(=O)C(CCCN=C(N)N)NS(=O)(=O)c1cccc2c(N(C)C)cccc12 (stereo not drawn)
5,0,CN(C)c1cccc2c(S(=O)(=O)NC(CCCN=C(N)N)C(=O)N3CCCCC3)cccc12 (stereo not drawn)
